The text below walks through data of ChEMBL document CHEMBL3351626, “Discovery, structure-activity relationship studies, and anti-nociceptive effects of 1-phenyl-3,6,6-trimethyl-1,5,6,7-tetrahydro-4H-indazol-4-one as novel opioid receptor agonists” (Bioorg Med Chem, 2014).

Active and inactive are the calls of the source. No cut-off for these calls is given here.

Experiment [1] has as its target T1, Mu-type opioid receptor (Homo sapiens, UniProt P35372). The class given is functional, cell-based, CHO-K1.
Experiment [2] concerns the target Mu-type opioid receptor (Rattus norvegicus, UniProt P33535). Nature of the experiment: Displacement of [3H]-naloxone from rat mu opioid receptor expressed in HEK cells after 60 mins. The class given is cell-based, HEK293.
For experiment [3], the target named is Delta-type opioid receptor (Homo sapiens, UniProt P41143). Nature of the experiment: Agonist activity at human delta opioid receptor expressed in HEK293 cells assessed as inhibition of forskolin-induced cAMP production after 30 mins by HTRF assay. The class given is functional, cell-based.
Experiment [4] addresses T1, Mu-type opioid receptor. The experiment can be described thus: Agonist activity at human mu opioid receptor expressed in HEK293 cells assessed as inhibition of forskolin-induced cAMP production after 30 mins by HTRF assay. It is filed as functional, cell-based. On the technique in general: Changes in cAMP serve as a functional read-out for many G protein-coupled receptors.

The target in experiment [5] is Kappa-type opioid receptor (Homo sapiens, UniProt P41145). Nature of the experiment: Agonist activity at human kappa opioid receptor expressed in HEK293 cells assessed as inhibition of forskolin-induced cAMP production after 30 mins by HTRF assay. The class given is functional, cell-based. Put shortly: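 HEK293 cells stably expressing the mu, delta or kappa opioid receptor, plus parental cells, at 2000 cells/well in DMEM. Compound in HBSS added with 1 µM forskolin and 100 µM IBMX for 30 min at room temperature. d2-cAMP and anti-cAMP antibody in lysis buffer then added. Read 2 h later: excitation 330 nm, emission 620 and 665 nm.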

For experiment [6], the target named is T1, Mu-type opioid receptor. The experiment can be described thus: Agonist activity at myc-tagged mu opioid receptor (unknown origin) expressed in AtT-20 cells assessed as induction of membrane potential hyperpolarization. The class given is cell-based, AtT20. Put shortly: (§1)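 Mouse pituitary AtT-20 cells (endogenous GIRK1/GIRK2) electroporated with myc-MOR plasmid or vehicle and seeded. After 24 h, serum-starved 3 h, then loaded with blue membrane potential dye for 0.5 h at 25 °C. Vehicle or compound added and potassium conductance read as fluorescence over about 175 s.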

Experiment [7] deals with Mus musculus. The experiment can be described thus: Analgesic activity in iv dosed wild type B6 mouse assessed as basal tail-flick withdrawal latency. It is filed as functional. The method, boiled down:
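Tail-flick instrument nociception test in wild-type B6 mice. Basal latency measured first, then compound given iv (20, 18.4 or 25 mg/kg depending on compound). Latency read at 10, 20, 30, 40, 50 and 60 min after dosing, reported as test latency minus basal latency. AUC of the time-response curve calculated; ED50 by up-and-down method. n=6 per group.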

Experiment [8] deals with T1, Mu-type opioid receptor. Nature of the experiment: Agonist activity at myc-tagged mu opioid receptor (unknown origin) expressed in AtT-20 cells assessed as induction of membrane potential hyperpolarization in presence of 1 uM naloxone. The class given is cell-based. Particulars: AtT20. Put shortly:
as §1

Experiment [9] concerns Mus musculus. The experiment can be described thus: Analgesic activity in wild type B6 mouse assessed as basal tail-flick withdrawal latency at 25 mg/kg, iv injected with 10 mg/kg, sc naloxone 5 mins before compound dosing. The class given is functional, organism-based. The method, boiled down:
(§2)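 Wild-type B6 mice, n=6 per group. Basal tail-flick latency measured first. […] Latency read at 10, 20, 30, 40, 50 and 60 min after dosing. Test minus basal latency plotted against time and AUC calculated.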

Experiment [10] relates to Mus musculus. Nature of the experiment: Analgesic activity in wild type B6 mouse assessed as basal tail-flick withdrawal latency at 20 mg/kg, iv injected with 10 mg/kg, sc naloxone 5 mins before compound dosing. It is filed as functional, organism-based. Put shortly:
as §2

For experiment [11], the system named is Mus musculus. The experiment can be described thus: Analgesic activity in wild type B6 mouse assessed as basal tail-flick withdrawal latency at 18.4 mg/kg, iv injected with 10 mg/kg, sc naloxone 5 mins before compound dosing. The class given is functional, organism-based. The method, boiled down:
as §2

As usually defined, the EC50 is the concentration that produces a half-maximal response. A word on the Ki: it is the equilibrium dissociation constant of an inhibitor or competing ligand from its target. One may read the IC50 as the midpoint of a concentration-inhibition curve. In general, ED50 refers to the dose that gives a 50% effect, or the effect in half of the subjects.

T1 sequence (P35372 whole entry): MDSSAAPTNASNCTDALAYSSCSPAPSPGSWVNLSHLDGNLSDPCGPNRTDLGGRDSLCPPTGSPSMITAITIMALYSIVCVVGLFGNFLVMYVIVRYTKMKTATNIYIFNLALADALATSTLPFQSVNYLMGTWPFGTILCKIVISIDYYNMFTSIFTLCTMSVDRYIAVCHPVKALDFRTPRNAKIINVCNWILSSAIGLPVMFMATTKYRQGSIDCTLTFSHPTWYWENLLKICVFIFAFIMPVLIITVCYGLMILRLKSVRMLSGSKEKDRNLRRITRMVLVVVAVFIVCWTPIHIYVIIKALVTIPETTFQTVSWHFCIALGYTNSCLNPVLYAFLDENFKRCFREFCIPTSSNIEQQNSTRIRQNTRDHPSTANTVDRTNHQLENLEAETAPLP
Chain of Delta-type opioid receptor (P41143 whole entry): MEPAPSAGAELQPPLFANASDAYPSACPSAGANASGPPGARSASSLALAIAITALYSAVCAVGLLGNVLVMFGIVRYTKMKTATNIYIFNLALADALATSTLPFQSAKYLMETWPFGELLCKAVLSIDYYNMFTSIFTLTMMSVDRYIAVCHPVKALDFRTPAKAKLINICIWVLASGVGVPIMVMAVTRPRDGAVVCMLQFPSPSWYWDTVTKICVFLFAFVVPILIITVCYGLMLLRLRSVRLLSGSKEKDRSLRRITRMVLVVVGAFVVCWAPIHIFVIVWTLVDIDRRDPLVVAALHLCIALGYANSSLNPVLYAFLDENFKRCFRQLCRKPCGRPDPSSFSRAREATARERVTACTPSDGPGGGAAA
Chain of Kappa-type opioid receptor (P41145 whole entry): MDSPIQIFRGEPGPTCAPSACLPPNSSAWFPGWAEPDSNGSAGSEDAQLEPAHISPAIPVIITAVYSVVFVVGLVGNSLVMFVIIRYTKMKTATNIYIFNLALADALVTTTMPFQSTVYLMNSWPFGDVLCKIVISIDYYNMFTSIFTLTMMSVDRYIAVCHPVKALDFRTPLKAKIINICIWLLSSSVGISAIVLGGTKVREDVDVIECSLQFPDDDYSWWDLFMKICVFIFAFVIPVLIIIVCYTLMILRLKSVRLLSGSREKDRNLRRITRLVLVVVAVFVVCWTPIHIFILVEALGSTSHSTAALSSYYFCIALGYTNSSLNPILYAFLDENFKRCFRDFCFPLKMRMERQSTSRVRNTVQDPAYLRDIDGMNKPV
Chain of Mu-type opioid receptor (Rattus norvegicus, UniProt P33535) (P33535 whole entry): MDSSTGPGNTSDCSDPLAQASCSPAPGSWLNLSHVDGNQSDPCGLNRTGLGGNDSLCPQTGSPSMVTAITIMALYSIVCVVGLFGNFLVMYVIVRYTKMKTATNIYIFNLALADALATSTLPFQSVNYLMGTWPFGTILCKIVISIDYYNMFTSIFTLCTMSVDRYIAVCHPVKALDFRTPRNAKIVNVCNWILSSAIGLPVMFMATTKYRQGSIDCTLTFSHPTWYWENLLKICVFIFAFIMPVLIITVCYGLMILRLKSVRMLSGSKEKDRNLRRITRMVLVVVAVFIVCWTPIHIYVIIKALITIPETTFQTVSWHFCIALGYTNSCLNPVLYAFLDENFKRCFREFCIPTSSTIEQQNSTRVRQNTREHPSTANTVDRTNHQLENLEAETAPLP

At Mu-type opioid receptor [1], `Cc1nn(-c2ccc(F)cc2F)c2c1C(=O)CC(C)(C)C2` returned an EC50 of 10300 nM.

`Cc1cc(Cl)ccc1-n1nc(C)c2c1CC(C)(C)CC2=O` gave an EC50 on Mu-type opioid receptor [1] of 370 nM. The same molecule showed an inhibition constant (Ki) on Mu-type opioid receptor [2] of more than 100000 nM.

With `Cc1ccccc1-n1nc(C)c2c1CC(C)(C)CC2=O`, the EC50 on Mu-type opioid receptor [1] came out at 4720 nM.

Consider `CCOC(=O)c1ccccc1-n1nc(C)c2c1CC(C)(C)CC2=O`, for which the EC50 at Mu-type opioid receptor [1] was 30200 nM.

Turning to `Cc1nn(-c2ccc(Cl)cc2Cl)c2c1C(=O)CC(C)(C)C2`, the midpoint of the response on Mu-type opioid receptor [1], the EC50, lay at 150 nM. For the same molecule, the IC50 came to 10000 nM in [3], 7890 nM at Mu-type opioid receptor [4] and 2650 nM in experiment [5].

In the case of `Cc1ccc(-n2nc(C)c3c2CC(C)(C)CC3=O)c(Br)c1`, the EC50 was 200 nM at Mu-type opioid receptor [6] and 41 nM at Mu-type opioid receptor [1]. Further, the IC50 in experiment [3] was more than 100000 nM; at Mu-type opioid receptor [4], 6000 nM; in experiment [5], 370 nM. In the experiment on Mus musculus [7], the ED50 came out at 26.6 mg/kg. For the same molecule, the result on Mu-type opioid receptor [8] and with Mus musculus [9] was inactive. The molecule further displayed a Ki on Mu-type opioid receptor [2] of 740 nM.

`Cc1nn(-c2ccccc2Br)c2c1C(=O)CC(C)(C)C2` came in with an EC50 on Mu-type opioid receptor [1] of 1120 nM.

On to `Cc1ccc(C)c(-n2nc(C)c3c2CC(C)(C)CC3=O)c1`, for which the EC50 at Mu-type opioid receptor [1] turned out to be 10000 nM.

For the molecule `Cc1nn(-c2ccc(Cl)cc2Cl)c2c1C(=O)CCC2`, at Mu-type opioid receptor [1], it took 13600 nM to reach a half-maximal effect (EC50).

The molecule `Cc1ccc(-n2nc(C)c3c2CC(C)(C)CC3=O)c(C)c1` returned an EC50 on Mu-type opioid receptor [1] of 370 nM. This molecule also came in with a Ki at Mu-type opioid receptor [2] of 3930 nM.

As for `Cc1n[nH]c2c1C(=O)CC(C)(C)C2`, the EC50 at Mu-type opioid receptor [1] is more than 100000 nM.

At Mu-type opioid receptor [1], `Cc1cccc(-n2nc(C)c3c2CC(C)(C)CC3=O)c1C` registered an EC50 of 8900 nM.

As to `CC1(C)CC(=O)c2c(C3CC3)nn(-c3ccc(Cl)cc3Cl)c2C1`, the EC50 at Mu-type opioid receptor [1] came to 370 nM. On Mu-type opioid receptor [2], this molecule registered a Ki of 1300 nM.

With `Cc1nn(-c2ccc(Br)cc2Br)c2c1C(=O)CC(C)(C)C2`, the EC50 at Mu-type opioid receptor [6] was found to be 5490 nM; on Mu-type opioid receptor [1] it was 41 nM. For the same molecule, the result in the experiment on Mus musculus [10] and at Mu-type opioid receptor [8] was inactive. For the same molecule, the IC50 came out at 1690 nM in [3], 730 nM at Mu-type opioid receptor [4] and 410 nM in experiment [5]. The ED50 with Mus musculus [7] is 8.4 mg/kg. The affinity on Mu-type opioid receptor [2], expressed as Ki, was 470 nM.

The molecule `Cc1nn(-c2ccccc2Cl)c2c1C(=O)CC(C)(C)C2` yielded an EC50 at Mu-type opioid receptor [1] of 2280 nM.

As to `Cc1nn(-c2ccc(Br)cc2Br)c2c1C(O)CC(C)(C)C2` (stereo not given), the EC50 at Mu-type opioid receptor [1] stood at 100 nM. The figures for the IC50 (in experiment [3]; on Mu-type opioid receptor [4]; in experiment [5]) were more than 100000 nM, 3380 nM and 1100 nM, respectively. Further, the Ki on Mu-type opioid receptor [2] was more than 100000 nM.

On Mu-type opioid receptor [1], `CC1(C)CC(=O)c2c(C(F)(F)F)nn(-c3ccc(Cl)cc3Cl)c2C1` came in with an EC50 of 1540 nM.

On Mu-type opioid receptor [1], `Cc1nn(-c2cccc(Cl)c2)c2c1C(=O)CC(C)(C)C2` came in with a concentration giving a half-maximal response (EC50) of more than 100000 nM.

On Mu-type opioid receptor [1], `COc1ccc(-n2nc(C)c3c2CC(C)(C)CC3=O)cc1` yielded an EC50 of 18400 nM.

As to `CCc1ccccc1-n1nc(C)c2c1CC(C)(C)CC2=O`, on Mu-type opioid receptor [1], the EC50 stood at 19000 nM.

On to `Cc1nn(-c2ccc(Cl)cc2Br)c2c1C(=O)CC(C)(C)C2`, for which the EC50 at Mu-type opioid receptor [6] turned out to be 100 nM; on Mu-type opioid receptor [1], 41 nM. Moreover, the IC50 in [3] is 3380 nM; on Mu-type opioid receptor [4] it was 3300 nM; in experiment [5], 570 nM. Moreover, the ED50 in the experiment with Mus musculus [7] was determined as 10.9 mg/kg. Also, the outcome in the experiment on Mus musculus [11] and on Mu-type opioid receptor [8] was inactive. On Mu-type opioid receptor [2], this molecule registered a Ki of 610 nM.

Take `Cc1nn(-c2cc(Cl)ccc2Cl)c2c1C(=O)CC(C)(C)C2`: it took 2890 nM to reach a half-maximal effect on Mu-type opioid receptor [1] (EC50).

In the case of `Cc1nn(-c2ccccc2)c2c1C(=O)CC(C)(C)C2`, the EC50 on Mu-type opioid receptor [1] was more than 100000 nM.

`Cc1nn(-c2ccc(Cl)cc2)c2c1C(=O)CC(C)(C)C2` registered an EC50 at Mu-type opioid receptor [1] of 13600 nM.

Consider `Cc1nn(-c2ccc(Br)cc2)c2c1C(=O)CC(C)(C)C2`, for which the EC50 on Mu-type opioid receptor [1] was determined as 9910 nM.

Consider `COC(=O)c1ccc(-n2nc(C)c3c2CC(C)(C)CC3=O)cc1`, for which the EC50 at Mu-type opioid receptor [1] was 10000 nM.
